Measured values taken from ChEMBL document CHEMBL4145521, “Regioselective synthesis of 3,4-diaryl-5-unsubstituted isoxazoles, analogues of natural cytostatic combretastatin A4” (Eur J Med Chem, 2018).

Assays:
Format in all cases: functional
Paracentrotus lividus [1] = assay: Antimitotic activity against Paracentrotus lividus embryo assessed as cleavage arrest measured at 5.5 hrs post fertilization by light microscopy
In short: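 Sea urchin eggs were fertilized with diluted sperm and cultured at room temperature in filtered seawater with paddle agitation (60 rpm), at up to 2000 embryos/mL. The effective threshold concentration causing cleavage alteration, death before hatching or full mitotic arrest was scored in duplicate.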

Paracentrotus lividus [2] = assay: Antimitotic activity against Paracentrotus lividus embryo assessed as embryo spinning after 15 mins to 20 hrs by light microscopy
In short: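 Free-swimming blastulae from the same culture were used just after hatching (8–10 h post-fertilization). They were kept in filtered seawater at room temperature and exposed to 2-fold decreasing concentrations. Spinning at the well bottom instead of forward swimming was monitored from 15 min to 20 h under light microscopy. The effective threshold concentration was recorded from duplicates.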

OVCAR-5 = assay: Cytotoxicity against human OVCAR5 cells assessed as cell growth at 0.01 uM incubated for 48 hrs by sulforhodamine B assay relative to control; conditions: OVCAR-5, 48 h, read-out: Activity
RXF 393 = assay: Cytotoxicity against human RXF393 cells assessed as cell growth at 0.01 uM incubated for 48 hrs by sulforhodamine B assay relative to control; conditions: RXF 393, 48 h, read-out: Activity
BT-549 [3] = assay: Cytotoxicity against human BT549 cells assessed as cell growth at 0.01 uM incubated for 48 hrs by sulforhodamine B assay relative to control; conditions: BT-549, 48 h, read-out: Activity
A498 = assay: Cytotoxicity against human A498 cells assessed as cell growth at 0.1 uM incubated for 48 hrs by sulforhodamine B assay relative to control; conditions: A498, 48 h, read-out: Activity
PC-3 [4] = assay: Cytotoxicity against human PC3 cells assessed as cell growth at 0.1 uM incubated for 48 hrs by sulforhodamine B assay relative to control; conditions: PC-3, 48 h, read-out: Activity
BT-549 [5] = assay: Cytotoxicity against human BT549 cells assessed as cell growth at 0.1 uM incubated for 48 hrs by sulforhodamine B assay relative to control; conditions: BT-549, 48 h, read-out: Activity
K562 [6] = assay: Cytotoxicity against human K562 cells assessed as cell growth at 1 uM incubated for 48 hrs by sulforhodamine B assay relative to control; conditions: K562, 48 h, read-out: Activity
SF-295 [7] = assay: Cytotoxicity against human SF295 cells assessed as cell growth at 1 uM incubated for 48 hrs by sulforhodamine B assay relative to control; conditions: SF-295, 48 h, read-out: Activity
M14 = assay: Cytotoxicity against human M14 cells assessed as cell growth at 1 uM incubated for 48 hrs by sulforhodamine B assay relative to control; conditions: M14, 48 h, read-out: Activity
SK-MEL-5 = assay: Cytotoxicity against human SK-MEL-5 cells assessed as cell growth at 1 uM incubated for 48 hrs by sulforhodamine B assay relative to control; conditions: SK-MEL-5, 48 h, read-out: Activity
UACC-62 = assay: Cytotoxicity against human UACC62 cells assessed as cell growth at 1 uM incubated for 48 hrs by sulforhodamine B assay relative to control; conditions: UACC-62, 48 h, read-out: Activity
NCI/ADR-RES [8] = assay: Cytotoxicity against human NCI/ADR-RES cells assessed as cell growth at 1 uM incubated for 48 hrs by sulforhodamine B assay relative to control; conditions: read-out: Activity
DU-145 = assay: Cytotoxicity against human DU145 cells assessed as cell growth at 1 uM incubated for 48 hrs by sulforhodamine B assay relative to control; conditions: DU-145, 48 h, read-out: Activity
CCRF-CEM = assay: Cytotoxicity against human CCRF-CEM cells assessed as cell growth at 10 uM incubated for 48 hrs by sulforhodamine B assay relative to control; conditions: read-out: Activity
SW-620 = assay: Cytotoxicity against human SW620 cells assessed as cell growth at 10 uM incubated for 48 hrs by sulforhodamine B assay relative to control; conditions: SW-620, 48 h, read-out: Activity
IGROV-1 = assay: Cytotoxicity against human IGROV1 cells assessed as cell growth at 10 uM incubated for 48 hrs by sulforhodamine B assay relative to control; conditions: IGROV-1, 48 h, read-out: Activity
NCI/ADR-RES [9] = assay: Cytotoxicity against human NCI/ADR-RES cells assessed as cell growth at 10 uM incubated for 48 hrs by sulforhodamine B assay relative to control; conditions: read-out: Activity
TK-10 = assay: Cytotoxicity against human TK10 cells assessed as cell growth at 10 uM incubated for 48 hrs by sulforhodamine B assay relative to control; conditions: TK-10, 48 h, read-out: Activity
PC-3 [10] = assay: Cytotoxicity against human PC3 cells assessed as cell growth at 10 uM incubated for 48 hrs by sulforhodamine B assay relative to control; conditions: PC-3, 48 h, read-out: Activity
MDA-MB-231 [11] = assay: Cytotoxicity against human MDA-MB-231 cells assessed as cell growth at 10 uM incubated for 48 hrs by sulforhodamine B assay relative to control; conditions: MDA-MB-231, 48 h, read-out: Activity
K562 [12] = assay: Cytotoxicity against human K562 cells assessed as cell growth at 100 uM incubated for 48 hrs by sulforhodamine B assay relative to control; conditions: K562, 48 h, read-out: Activity
SF-268 = assay: Cytotoxicity against human SF268 cells assessed as cell growth at 100 uM incubated for 48 hrs by sulforhodamine B assay relative to control; conditions: SF-268, 48 h, read-out: Activity
SF-295 [13] = assay: Cytotoxicity against human SF295 cells assessed as cell growth at 100 uM incubated for 48 hrs by sulforhodamine B assay relative to control; conditions: SF-295, 48 h, read-out: Activity
MDA-MB-231 [14] = assay: Cytotoxicity against human MDA-MB-231 cells assessed as cell growth at 100 uM incubated for 48 hrs by sulforhodamine B assay relative to control; conditions: MDA-MB-231, 48 h, read-out: Activity
BT-549 [15] = assay: Cytotoxicity against human BT549 cells assessed as cell growth at 100 uM incubated for 48 hrs by sulforhodamine B assay relative to control; conditions: BT-549, 48 h, read-out: Activity
MOLT-4 = assay: Cytotoxicity against human MOLT4 cells incubated for 48 hrs by sulforhodamine B assay; conditions: MOLT-4, 48 h
SR = assay: Cytotoxicity against human SR cells incubated for 48 hrs by sulforhodamine B assay
HCT-15 = assay: Cytotoxicity against human HCT15 cells incubated for 48 hrs by sulforhodamine B assay; conditions: HCT-15, 48 h
LOX IMVI = assay: Cytotoxicity against human LOXIMVI cells incubated for 48 hrs by sulforhodamine B assay
[16] = read-out: LC50 (the source's name)
[17] = read-out: pLC50 (the source's name) (converted)

Structure (SMILES): COc1ccc(-c2nocc2-c2cc(OC)c(OC)c(OC)c2)cc1
- EC (Paracentrotus lividus [1]): 0.1 µM
- EC (Paracentrotus lividus [2]): 1 µM
- growth at 0.01 µM (OVCAR-5): 89%
- growth at 0.01 µM (RXF 393): 103%
- growth at 0.01 µM (BT-549 [3]): 86%
- growth at 0.1 µM (A498): 29%
- growth at 0.1 µM (PC-3 [4]): 40%
- growth at 0.1 µM (BT-549 [5]): 56%
- growth at 1 µM (K562 [6]): 14%
- growth at 1 µM (SF-295 [7]): 7%
- growth at 1 µM (M14): 12%
- growth at 1 µM (SK-MEL-5): 29%
- growth at 1 µM (UACC-62): 27%
- growth at 1 µM (NCI/ADR-RES [8]): 9%
- growth at 1 µM (DU-145): 17%
- growth at 10 µM (CCRF-CEM): 24%
- growth at 10 µM (SW-620): 19%
- growth at 10 µM (IGROV-1): 25%
- growth at 10 µM (NCI/ADR-RES [9]): 9%
- growth at 10 µM (TK-10): 18%
- growth at 10 µM (PC-3 [10]): 22%
- growth at 10 µM (MDA-MB-231 [11]): 17%
- growth at 100 µM (K562 [12]): 4%
- growth at 100 µM (SF-268): 1%
- growth at 100 µM (SF-295 [13]): -35%
- growth at 100 µM (MDA-MB-231 [14]): -15%
- growth at 100 µM (BT-549 [15]): -24%
- GI50 (MOLT-4; read-out: GI50): 0.708 µM
- CC50 (MOLT-4; [16]): > 100 µM
- TGI (MOLT-4; read-out: TGI): > 100 µM
- GI50 (MOLT-4; read-out: pGI50 (converted)): 0.708 µM
- CC50 (MOLT-4; [17]): > 100 µM
- TGI (MOLT-4; read-out: pTGI): > 100 µM
- GI50 (SR; read-out: GI50): 0.0717 µM
- CC50 (SR; [16]): > 100 µM
- TGI (SR; read-out: TGI): 58.3 µM
- GI50 (SR; read-out: pGI50 (converted)): 0.0724 µM
- CC50 (SR; [17]): > 100 µM
- TGI (SR; read-out: pTGI (converted)): 58.9 µM
- GI50 (HCT-15; read-out: GI50): 0.044 µM
- LC50 (HCT-15; read-out: LC50): > 100 µM
- TGI (HCT-15; read-out: TGI): > 100 µM
- GI50 (HCT-15; read-out: pGI50 (converted)): 0.0437 µM
- LC50 (HCT-15; read-out: pLC50 (converted)): > 100 µM
- TGI (HCT-15; read-out: pTGI): > 100 µM
- GI50 (LOX IMVI; read-out: GI50): 0.254 µM
- LC50 (concentration killing 50% of cells) (LOX IMVI; read-out: LC50): > 100 µM
- TGI (LOX IMVI; read-out: TGI): 55.5 µM
- GI50 (LOX IMVI; read-out: pGI50 (converted)): 0.257 µM
- LC50 (concentration killing 50% of cells) (LOX IMVI; read-out: pLC50 (converted)): > 100 µM
- TGI (LOX IMVI; read-out: pTGI (converted)): 55 µM
